Experimental data from ChEMBL document CHEMBL3994637, “Broad spectrum anti-infective properties of benzisothiazolones and the parallels in their anti-bacterial and anti-fungal effects” (Bioorg Med Chem Lett, 2017).
pIC50: −log10 of the molar value. Values after ≈ are worked out from the molar mass of the structure shown.

Tests used:
Format in all cases: functional
[1] = tested on: Escherichia coli; assay: Antibacterial activity against Escherichia coli ATCC 9637 by broth microdilution method; conditions: W
Outline: (§1)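 Bacteria were tested by the NCCLS method in Mueller Hinton broth, with gentamicin and norfloxacin as reference drugs.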

[2] = tested on: Staphylococcus aureus; assay: Antibacterial activity against methicillin-resistant Staphylococcus aureus ATCC 700699 by broth microdilution method; conditions: Mu50
[3] = tested on: Sporothrix schenckii; assay: Anti-fungal activity against Sporothrix schenckii after 48 hrs by broth microdilution method
[4] = tested on: Staphylococcus aureus; assay: Antibacterial activity against Staphylococcus aureus ATCC 29213 by broth microdilution method
[5] = tested on: Aspergillus fumigatus; assay: Anti-fungal activity against Aspergillus fumigatus after 48 hrs by broth microdilution method
[6] = tested on: Trichophyton mentagrophytes; assay: Anti-fungal activity against Trichophyton mentagrophytes after 48 hrs by broth microdilution method
[7] = tested on: Staphylococcus aureus; assay: Antibacterial activity against gentamicin-resistant Staphylococcus aureus ATCC 33592 by broth microdilution method
[8] = tested on: Staphylococcus aureus; assay: Antibacterial activity against Staphylococcus aureus ATCC 25923 by broth microdilution method
[9] = tested on: Klebsiella pneumoniae; assay: Antibacterial activity against Klebsiella pneumoniae ATCC 27736 by broth microdilution method; outline: as §1
[10] = tested on: Plasmodium falciparum; assay: Antimalarial activity against chloroquine-sensitive Plasmodium falciparum 3D7 after 72 hrs by SYBR Green-1 staining based fluorescence assay; conditions: 3D7, 72 h
[11] = tested on: Candida albicans; assay: Anti-fungal activity against Candida albicans after 48 hrs by broth microdilution method
[12] = tested on: Candida parapsilosis; assay: Anti-fungal activity against Candida parapsilosis ATCC 22019 after 48 hrs by broth microdilution method; conditions: Lodderomyces parapsilosis, ATCC 22019, 48 h
[13] = tested on: Cryptococcus neoformans; assay: Anti-fungal activity against Cryptococcus neoformans after 48 hrs by broth microdilution method
[14] = tested on: Pseudomonas aeruginosa; assay: Antibacterial activity against Pseudomonas aeruginosa ATCC BAA-427 by broth microdilution method; outline: as §1

O=c1c2ccccc2sn1-c1ccccc1I
MIC [1]: > 50 µg/mL
MIC [2]: 25 µg/mL (≈ 70.8 µM)
MIC [3]: 25 µg/mL (≈ 70.8 µM)
MIC [4]: 12.5 µg/mL (≈ 35.4 µM)
MIC [5]: 50 µg/mL (≈ 142 µM)
MIC [6]: 25 µg/mL (≈ 70.8 µM)
MIC [7]: 12.5 µg/mL (≈ 35.4 µM)
MIC [8]: 12.5 µg/mL (≈ 35.4 µM)
MIC [9]: > 50 µg/mL
pIC50 [10]: < 5.70
MIC [11]: 25 µg/mL (≈ 70.8 µM)
MIC [12]: 25 µg/mL (≈ 70.8 µM)
MIC [13]: 25 µg/mL (≈ 70.8 µM)
MIC [14]: > 50 µg/mL

O=c1c2ccccc2sn1-c1cccc(Cl)c1
MIC [1]: > 50 µg/mL
MIC [2]: 3.12 µg/mL (≈ 11.9 µM)
MIC [3]: 12.5 µg/mL (≈ 47.8 µM)
MIC [4]: 6.25 µg/mL (≈ 23.9 µM)
MIC [5]: 25 µg/mL (≈ 95.5 µM)
MIC [6]: 12.5 µg/mL (≈ 47.8 µM)
MIC [7]: 6.25 µg/mL (≈ 23.9 µM)
MIC [8]: 6.25 µg/mL (≈ 23.9 µM)
MIC [9]: > 50 µg/mL
pIC50 [10]: < 5.70
MIC [11]: 25 µg/mL (≈ 95.5 µM)
MIC [12]: 25 µg/mL (≈ 95.5 µM)
MIC [13]: 12.5 µg/mL (≈ 47.8 µM)
MIC [14]: > 50 µg/mL

O=c1c2ccccc2sn1-c1ccccc1Cl
MIC [1]: > 50 µg/mL
MIC [2]: 12.5 µg/mL (≈ 47.8 µM)
MIC [3]: 12.5 µg/mL (≈ 47.8 µM)
MIC [4]: 12.5 µg/mL (≈ 47.8 µM)
MIC [5]: 25 µg/mL (≈ 95.5 µM)
MIC [6]: 12.5 µg/mL (≈ 47.8 µM)
MIC [7]: 12.5 µg/mL (≈ 47.8 µM)
MIC [8]: 25 µg/mL (≈ 95.5 µM)
MIC [9]: > 50 µg/mL
pIC50 [10]: < 5.70
MIC [11]: 25 µg/mL (≈ 95.5 µM)
MIC [12]: 25 µg/mL (≈ 95.5 µM)
MIC [13]: 12.5 µg/mL (≈ 47.8 µM)
MIC [14]: > 50 µg/mL

O=c1c2ccccc2sn1-c1ccccc1F
MIC [1]: > 50 µg/mL
MIC [2]: 6.25 µg/mL (≈ 25.5 µM)
MIC [3]: 12.5 µg/mL (≈ 51 µM)
MIC [4]: 12.5 µg/mL (≈ 51 µM)
MIC [5]: 25 µg/mL (≈ 102 µM)
MIC [6]: 12.5 µg/mL (≈ 51 µM)
MIC [7]: 12.5 µg/mL (≈ 51 µM)
MIC [8]: 25 µg/mL (≈ 102 µM)
MIC [9]: > 50 µg/mL
pIC50 [10]: < 5.70
MIC [11]: 12.5 µg/mL (≈ 51 µM)
MIC [12]: 12.5 µg/mL (≈ 51 µM)
MIC [13]: 12.5 µg/mL (≈ 51 µM)
MIC [14]: > 50 µg/mL

Nc1ccccc1-n1sc2ccccc2c1=O
IC50 [1]: > 50 µg/mL
MIC [1]: > 50 µg/mL
IC50 [2]: > 50 µg/mL
MIC [2]: > 50 µg/mL
IC50 [3]: 5.7 µg/mL (≈ 23.5 µM)
MIC [3]: 11.7 µg/mL (≈ 48.3 µM)
IC50 [4]: > 50 µg/mL
MIC [4]: > 50 µg/mL
MIC [5]: 12.5 µg/mL (≈ 51.6 µM)
MIC [6]: 3.3 µg/mL (≈ 13.6 µM)
IC50 [8]: > 50 µg/mL
MIC [8]: > 50 µg/mL
IC50 [9]: > 50 µg/mL
MIC [9]: > 50 µg/mL
pIC50 [10]: < 5.70
IC50 [11]: 2.6 µg/mL (≈ 10.7 µM)
MIC [11]: 4.3 µg/mL (≈ 17.7 µM)
IC50 [12]: > 50 µg/mL
MIC [12]: > 50 µg/mL
IC50 [13]: 1.9 µg/mL (≈ 7.84 µM)
MIC [13]: 2.3 µg/mL (≈ 9.49 µM)
IC50 [14]: > 50 µg/mL
MIC [14]: > 50 µg/mL

COC(=O)[C@H](C(C)C)n1sc2ccccc2c1=O
IC50 [1]: > 50 µg/mL
MIC [1]: > 50 µg/mL
IC50 [2]: 0.82 µg/mL (≈ 3.09 µM)
MIC [2]: 0.97 µg/mL (≈ 3.66 µM)
IC50 [3]: 2.5 µg/mL (≈ 9.42 µM)
MIC [3]: 11.9 µg/mL (≈ 44.8 µM)
IC50 [4]: 2.6 µg/mL (≈ 9.8 µM)
MIC [4]: 4.6 µg/mL (≈ 17.3 µM)
MIC [5]: 12.5 µg/mL (≈ 47.1 µM)
IC50 [6]: 1.7 µg/mL (≈ 6.41 µM)
MIC [6]: 2.4 µg/mL (≈ 9.05 µM)
IC50 [8]: 2.4 µg/mL (≈ 9.05 µM)
MIC [8]: 2.9 µg/mL (≈ 10.9 µM)
IC50 [9]: > 50 µg/mL
MIC [9]: > 50 µg/mL
pIC50 [10]: < 5.70
IC50 [11]: 1.2 µg/mL (≈ 4.52 µM)
MIC [11]: 2.3 µg/mL (≈ 8.67 µM)
IC50 [12]: 1.6 µg/mL (≈ 6.03 µM)
MIC [12]: 3.1 µg/mL (≈ 11.7 µM)
IC50 [13]: 2.5 µg/mL (≈ 9.42 µM)
MIC [13]: 4.5 µg/mL (≈ 17 µM)
IC50 [14]: > 50 µg/mL
MIC [14]: > 50 µg/mL

COC(=O)[C@H](CC(C)C)n1sc2ccccc2c1=O
IC50 [1]: > 50 µg/mL
MIC [1]: > 50 µg/mL
IC50 [2]: 2.1 µg/mL (≈ 7.52 µM)
MIC [2]: 3.5 µg/mL (≈ 12.5 µM)
IC50 [3]: 2.9 µg/mL (≈ 10.4 µM)
MIC [3]: 20.4 µg/mL (≈ 73 µM)
IC50 [4]: 2.7 µg/mL (≈ 9.66 µM)
MIC [4]: 6.9 µg/mL (≈ 24.7 µM)
MIC [5]: > 50 µg/mL
IC50 [6]: 6.2 µg/mL (≈ 22.2 µM)
MIC [6]: 11.4 µg/mL (≈ 40.8 µM)
IC50 [8]: 2.1 µg/mL (≈ 7.52 µM)
MIC [8]: 3.5 µg/mL (≈ 12.5 µM)
IC50 [9]: > 50 µg/mL
MIC [9]: > 50 µg/mL
pIC50 [10]: < 5.70
IC50 [11]: 1.5 µg/mL (≈ 5.37 µM)
MIC [11]: 1.9 µg/mL (≈ 6.8 µM)
IC50 [12]: 2.4 µg/mL (≈ 8.59 µM)
MIC [12]: 4.9 µg/mL (≈ 17.5 µM)
IC50 [13]: 8.6 µg/mL (≈ 30.8 µM)
MIC [13]: 10.5 µg/mL (≈ 37.6 µM)
IC50 [14]: > 50 µg/mL
MIC [14]: > 50 µg/mL

C[C@@H](c1ccccc1)n1sc2ccccc2c1=O
IC50 [1]: > 50 µg/mL
MIC [1]: > 50 µg/mL
IC50 [2]: 1 µg/mL (≈ 3.92 µM)
MIC [2]: 1.9 µg/mL (≈ 7.44 µM)
IC50 [3]: 0.4 µg/mL (≈ 1.57 µM)
MIC [3]: 1.6 µg/mL (≈ 6.27 µM)
IC50 [4]: 4.6 µg/mL (≈ 18 µM)
MIC [4]: 8.5 µg/mL (≈ 33.3 µM)
IC50 [5]: 0.4 µg/mL (≈ 1.57 µM)
MIC [5]: 6.5 µg/mL (≈ 25.5 µM)
IC50 [6]: 0.7 µg/mL (≈ 2.74 µM)
MIC [6]: 0.4 µg/mL (≈ 1.57 µM)
IC50 [8]: 6.8 µg/mL (≈ 26.6 µM)
MIC [8]: 10.2 µg/mL (≈ 39.9 µM)
IC50 [9]: > 50 µg/mL
MIC [9]: > 50 µg/mL
pIC50 [10]: < 5.70
IC50 [11]: 0.5 µg/mL (≈ 1.96 µM)
MIC [11]: 1 µg/mL (≈ 3.92 µM)
IC50 [12]: 0.7 µg/mL (≈ 2.74 µM)
MIC [12]: 2.1 µg/mL (≈ 8.22 µM)
IC50 [13]: 1 µg/mL (≈ 3.92 µM)
MIC [13]: 2.9 µg/mL (≈ 11.4 µM)
IC50 [14]: > 50 µg/mL
MIC [14]: > 50 µg/mL
